GSK3beta inhib: human GSK3beta kinase inhibition. GST-GSK3beta kinase, ADP-Glo luminescence, 60 min; hits give low values. activity score (negative = inhibition), % at 10 µM. AID 2097. 300,000 tested, 0.038% active. P49841;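 active means more than half of replicate wells score below -50%, meaning over 50% inhibition versus plate controls; inconclusive means some replicates but at most half score below -50%; inactive means no replicate scores below -50%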;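 further: 0% = median DMSO wells and -100% = median GW8510 positive control wells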
Target sequence (P49841 whole entry, looked up): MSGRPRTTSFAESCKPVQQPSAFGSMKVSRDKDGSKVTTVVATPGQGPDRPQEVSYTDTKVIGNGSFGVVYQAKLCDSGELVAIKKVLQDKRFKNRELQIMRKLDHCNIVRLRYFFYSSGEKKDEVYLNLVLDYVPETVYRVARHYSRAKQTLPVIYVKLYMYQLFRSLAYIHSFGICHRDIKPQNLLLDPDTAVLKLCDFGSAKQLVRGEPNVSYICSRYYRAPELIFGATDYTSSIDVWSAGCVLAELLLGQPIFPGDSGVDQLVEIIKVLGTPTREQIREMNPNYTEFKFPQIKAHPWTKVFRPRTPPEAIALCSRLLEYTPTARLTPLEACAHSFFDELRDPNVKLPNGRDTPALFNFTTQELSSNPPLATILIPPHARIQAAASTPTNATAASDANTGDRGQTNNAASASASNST
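Assay system: GST-fused GSK3beta enzyme, cell-free / Medium: Tris pH 7.5 buffer with MgCl2, DTT, BSA, heparin / Also added: peptide substrate plus 25 µM ATP (final) / Compound: 10 µM single point / Timing: kinase reaction with compound 60 min at room temperature / Detection: ADP-Glo luminescence / Benchmarks: DMSO neutral wells and GW8510 at 20 µM as positive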
CR mimetic SO: yeast age-related superoxide inhibition as caloric restriction mimetic; S. cerevisiae aged cells, superoxide DHE fluorescence; hits give low values; superoxide response (% of plate mean), % at 10 µM; 330,000 tested, 0.18% active; AID 2690;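 active means superoxide response under a set limit, about three screen SD below normal, cut at about 65% in these data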;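 further: yeast aged for seven days with compound at 30 °C before DHE staining; 100% = average MFI of all compound-treated wells on the plate with controls excluded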
STK33 kinase inh: blocks human STK33 kinase activity; Q9BYT3; purified STK33, MBP phosphorylation, ADP-Glo luminescence; inhibition, % at 10 µM; 320,000 tested, 0.073% active; AID 2661;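 active means inhibition at or above 25%, using the most active replicate where run in duplicate; inactive means inhibition below 25%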
AI-2 QS mod: Vibrio harveyi AI-2 quorum sensing modulation; 300,000 tested, 0.4% active; activity change, % at 7.5 µM; Vibrio harveyi JMH597 AI-2 luminescence/OD600 ratio, 9 h; hits give low values; strain lacks LuxN and CqsS sensors; 0 = neutral-control median; in the data active means activity change below about -75%, passing the limit was not always enough; inconclusive means no clear call, values can overlap the other calls;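 further: luminescence divided by OD600 gain over 9 h not by final OD600 alone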
PolyA inhibitor: yeast polyadenylation inhibition | S. cerevisiae SKY197-pL101 polyadenylation reporter, beta-gal luminescence; efflux-impaired pdr1/pdr3 knockout yeast; score 100 = 6 SD above DMSO | activity score, % at 12 µM | 300,000 tested, 0.02% active;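 active means lowest replicate activity score at least 50, where 100 means six control SD above control mean; inconclusive means lowest score under 50 but half or more replicates reach 50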;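 further: yeast exposed to compound for 9 h at 30 °C; higher score means more reporter readthrough which indicates perturbed polyadenylation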
GSK3 alpha inh: blocks human GSK-3 alpha kinase. ADP-Glo luminescence, 60 min. inhibition, % at 10 µM. 320,000 tested, 0.1% active;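 active means more than half of replicates show inhibition above 20%; inconclusive means some but at most half of replicates above 20% inhibition; inactive means no replicate shows inhibition above 20%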;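 further: GST-tagged GSK-3 alpha with peptide substrate and 25 µM ATP; 0% = DMSO neutral wells and 100% = GW8510 positive control wells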
JMH597 growth rt: retest: inhibitors of Vibrio harveyi JMH597 growth | OD600 absorbance, 9 h; lacks LuxN and CqsS sensors | shares compounds with AI-2 QS mod | 750 tested, 1% active | AID 2726 | growth inhibition, % at 7.5 µM;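 active means every replicate shows growth inhibition above 50%; inconclusive means at least half, but not all, replicates pass that cutoff; inactive means fewer than half of replicates pass it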
BB721 const-QS lum: retest counter-screen: lowers luminescence of constitutive-QS Vibrio harveyi BB721. inhibition, % at 7.5 µM. 9 h. shares compounds with AI-2 QS mod. 750 tested, 95% active;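 active means inhibition above about 80% in every replicate, not just on average, limit read from the data; inconclusive means at least half of replicates past the limit, but not all; inactive means fewer than half of replicates past the limit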
BB721 growth: retest: inhibitors of Vibrio harveyi BB721 growth | AID 2728 | 750 tested, 3% active | shares compounds with AI-2 QS mod | growth inhibition, % at 7.5 µM | OD600 absorbance, 9 h;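 active means every replicate shows growth inhibition above 50%; inconclusive means at least half but not all replicates above 50% inhibition; inactive means under half of replicates above 50% inhibition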
JMH597 AI-2 mod: Vibrio harveyi AI-2 signaling luminescence modulation – JMH597 strain, confirmation; shares compounds with AI-2 QS mod; Vibrio harveyi JMH597 AI-2 quorum sensing luminescence, 9 h; luxN and CqsS knockout, AI-2 only; inhibition, % at 7.5 µM; 750 tested, 97% active;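 active means every replicate shows more than 75% inhibition of signal versus neutral control wells; inconclusive means half to three quarters of replicates exceed 75% inhibition; inactive means fewer than half of replicates exceed 75% inhibition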
Active calls of the source: *; ? = inconclusive; / = no result shown. Rows were chosen to be rich in hits. Some 0.72% of all compounds tested hit in one or more screens of this group.

SMILES | GSK3beta inhib | CR mimetic SO | STK33 kinase inh | AI-2 QS mod | PolyA inhibitor | GSK3 alpha inh | JMH597 growth rt | BB721 const-QS lum | BB721 growth | JMH597 AI-2 mod
Cc1ccc(CCC(=O)Nc2ccccc2F)s1 | 1 | 105 | -1 | -89* | 0 | / | 17 | 94* | 3 | 96*
Cc1ccc(OCCC(=O)Nc2ccc(F)c(Cl)c2)cc1 | -18 | 99 | 0 | -78* | 9 | 0 | -3 | 68 | 6 | ?
O=C(CSc1ncccn1)NC1CCS(=O)(=O)C1 (stereo not given) | 0 | 92 | -1 | 6 | 11 | 2 | / | / | / | /
Clc1ccc(CON/C=N/c2ncnc3sccc23)cc1 | 1 | 98 | -4 | -93* | -10 | -1 | 17 | 98* | 10 | 99*
N/C(=N\OC(=O)CCc1ccccc1)c1cccc(Br)c1 | 0 | 91 | 0 | -24 | 1 | -6 | / | / | / | /
CC(C)c1ccc(CNC(=O)CCc2ccccc2)cc1 | 6 | 109 | -2 | -89* | -4 | -5 | 12 | 96* | 1 | 97*
Cc1nsc(Nc2ccc([N+](=O)[O-])cc2)c1C#N | -3 | 102 | 0 | 9 | 7 | 2 | / | / | / | /
O=C(/C=C/c1cccc(Cl)c1)NCc1ccccc1 | -1 | 90 | 0 | -89* | 1 | -3 | 1 | 96* | 0 | 97*
Nc1ccccc1S(=O)(=O)C(F)F | 1 | 99 | -1 | 6 | 6 | -1 | / | / | / | /
Cc1c(C(C)NC(=O)c2cc(COc3cccc4cnccc34)on2)cnn1C (stereo not given) | -1 | 98 | 4 | -81* | 3 | 2 | 19 | 81* | 18 | 88*
CCc1ccc(CN(C)C(=O)c2cc(COc3cccc(C(F)(F)F)c3)on2)nc1 | -1 | 140 | -1 | -83* | -9 | 2 | ? | 92* | ? | 95*
Cc1ccc(CCC(=O)Nc2ccc(C#N)cc2)o1 | 6 | 93 | 0 | -80* | -6 | -2 | 26 | 90* | 23 | 93*
Cc1cc(C=O)c(C)n1-c1cccc(C(=O)O)c1 | 4 | 97 | -1 | 21 | 2 | -2 | / | / | / | /
COc1ccc2cc(C(N)=O)c(=Nc3ccc(C)cc3)oc2c1 | 6 | 95 | 1 | 7 | -18 | 0 | / | / | / | /
CC(C)COc1ccc(/C(=N/O)c2ccccc2)cc1 | 4 | 93 | 1 | -85* | -29 | -1 | 20 | 94* | 27 | 95*
CC1(c2ccccc2)NC(=O)N(CC(=O)Nc2ccc([N+](=O)[O-])cc2)C1=O (stereo not given) | 1 | 101 | -1 | -89* | -10 | -1 | 15 | 97* | 2 | 98*
O=C(CNC(=O)c1ccc(Br)o1)NCc1ccc(F)cc1 | 1 | 94 | -1 | 22 | 3 | -1 | / | / | / | /
CC(C)c1ccc(NC(=O)C2CSC3(C)CCC(=O)N23)cc1 (stereo not given) | 2 | 102 | -1 | -91* | 15 | 0 | 3 | 93* | 1 | 96*
Cc1ccc(-n2ncc3c(NCCCOC(C)C)ncnc32)c(C)c1 | -1 | 95 | 0 | 4 | -9 | 8 | / | / | / | /
CC1SC(C)C(=O)N(CC(=O)Nc2ccc([N+](=O)[O-])cc2)C1=O (stereo not given) | 2 | 101 | -2 | -94* | -19 | 0 | 25 | 99* | 19 | 99*
